The source of these data is ChEMBL document CHEMBL1255513, “Synthesis and biological evaluation of indomethacin analogs possessing a N-difluoromethyl-1,2-dihydropyrid-2-one ring system: a search for novel cyclooxygenase and lipoxygenase inhibitors” (Bioorg Med Chem Lett, 2010).

Experiment [1] concerns the target T1, Prostaglandin G/H synthase 1 (Ovis aries, UniProt P05979).
T1 sequence (P05979 whole entry): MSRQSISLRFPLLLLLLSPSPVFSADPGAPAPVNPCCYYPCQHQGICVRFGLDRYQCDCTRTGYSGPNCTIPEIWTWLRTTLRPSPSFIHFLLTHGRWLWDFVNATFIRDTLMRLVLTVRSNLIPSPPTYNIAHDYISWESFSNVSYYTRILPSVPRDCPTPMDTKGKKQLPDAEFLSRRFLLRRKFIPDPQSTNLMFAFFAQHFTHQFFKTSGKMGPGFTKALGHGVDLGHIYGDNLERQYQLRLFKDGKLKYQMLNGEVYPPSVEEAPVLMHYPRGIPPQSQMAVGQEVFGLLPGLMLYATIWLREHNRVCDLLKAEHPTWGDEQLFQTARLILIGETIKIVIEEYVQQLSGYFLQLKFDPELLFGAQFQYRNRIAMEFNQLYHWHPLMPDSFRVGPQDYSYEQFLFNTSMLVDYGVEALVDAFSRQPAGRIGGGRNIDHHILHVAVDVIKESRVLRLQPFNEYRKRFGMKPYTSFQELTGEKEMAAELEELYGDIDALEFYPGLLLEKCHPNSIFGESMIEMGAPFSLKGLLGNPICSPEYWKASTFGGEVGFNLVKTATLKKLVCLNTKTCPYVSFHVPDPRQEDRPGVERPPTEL
The experiment is described as follows: Inhibition of ovine COX1 by enzyme immunoassay. The essentials: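 COX inhibition was measured by enzyme immunoassay kit. IC50 is the mean of two determinations, with deviation from the mean below 10%.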

The target of experiment [2] is T2, Prostaglandin G/H synthase 2 (Homo sapiens, UniProt P35354).
T2 sequence (P35354 whole entry): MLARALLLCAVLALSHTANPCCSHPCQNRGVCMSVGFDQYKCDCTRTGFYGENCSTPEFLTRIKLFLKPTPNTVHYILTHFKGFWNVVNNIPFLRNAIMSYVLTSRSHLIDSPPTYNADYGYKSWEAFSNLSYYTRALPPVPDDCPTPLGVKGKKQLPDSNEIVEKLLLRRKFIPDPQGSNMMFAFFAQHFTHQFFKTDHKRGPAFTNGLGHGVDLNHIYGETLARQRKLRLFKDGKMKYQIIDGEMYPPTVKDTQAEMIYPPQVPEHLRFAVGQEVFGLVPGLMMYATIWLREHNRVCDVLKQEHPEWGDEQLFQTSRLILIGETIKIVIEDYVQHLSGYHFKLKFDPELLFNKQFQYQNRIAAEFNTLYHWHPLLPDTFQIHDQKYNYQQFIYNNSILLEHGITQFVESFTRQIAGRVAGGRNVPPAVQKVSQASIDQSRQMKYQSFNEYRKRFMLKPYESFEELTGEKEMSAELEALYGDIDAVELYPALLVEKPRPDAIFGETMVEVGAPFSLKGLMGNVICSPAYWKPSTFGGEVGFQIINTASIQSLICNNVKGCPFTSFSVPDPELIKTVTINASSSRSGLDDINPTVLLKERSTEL
The experiment is described as follows: Inhibition of human recombinant COX2 by enzyme immunoassay.

Experiment [3] can be described thus: Inhibition of potato 5-lipoxygenase by enzyme immunoassay. Details: species or system Solanum tuberosum.
Experiment [4] has as its system Rattus norvegicus. Put plainly: Antiinflammatory activity in rat assessed as inhibition of carrageenan-induced rat paw edema at 100 mg/kg, po after 3 hrs. In kind it is functional. The procedure, abridged:
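Carrageenan-induced rat paw edema; test compound given orally at 100 mg/kg. Result is % inhibition of inflammation at 3 h after dosing. Protocol was approved by the University of Alberta Health Sciences Animal Welfare Committee.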

Experiment [5] concerns Rattus norvegicus. Put plainly: Antiinflammatory activity in rat assessed as inhibition of carrageenan-induced rat paw edema at 4.2 mg/kg, po after 3 hrs. The format is functional. The essentials:
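Carrageenan-induced foot paw edema in rats, with the agent given orally. Read-out is % inhibition of inflammation, measured 3 h after the oral dose. Animal work followed protocols approved by the University of Alberta Health Sciences Animal Welfare Committee.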

The source made the active and inactive calls. The rule behind the calls is not given here.

In the case of `COc1ccc2c(c1)c(CC(=O)O)c(C)n2Cc1ccn(C(F)F)c(=O)c1`, the IC50 was above 100 µM in experiment [1], 31 µM in experiment [2] and above 100 µM in experiment [3]. Besides, the inhibition entry in the experiment with Rattus norvegicus [4] was “inactive”.

In the case of `COc1ccc2c(c1)c(CC(=O)O)c(C)n2C(=O)c1ccc(Cl)cc1` [INDOMETHACIN], the inhibition in vivo at 4.2 mg/kg in the experiment with Rattus norvegicus [5] was 50%.

In the case of `COc1ccc2c(c1)c(CC(=O)O)c(C)n2C(=O)c1ccn(C(F)F)c(=O)c1`, the IC50 in experiment [1], in experiment [2] and in experiment [3] was above 100 µM in each case. Also, the inhibition in vivo at 100 mg/kg in the experiment with Rattus norvegicus [4] worked out at 25.5%.

As to `CC(Cc1ccc(O)c(O)c1)C(C)Cc1ccc(O)c(O)c1` (centres undefined) [NORDIHYDROGUAIARETIC ACID], the 50% inhibitory concentration (IC50) in experiment [3] came to 13 µM.

Regarding `COc1ccc2c(c1)c(CC(=O)O)c(C)n2Cc1ccc(=O)n(C(F)F)c1`, the IC50 in experiment [1], in experiment [2] and in experiment [3] was above 100 µM in each case. Also, the inhibition in vivo at 100 mg/kg with Rattus norvegicus [4] worked out at 16%.
